In ChEMBL document CHEMBL3351316, “Scaffold hopping approach on the route to selective tankyrase inhibitors” (Eur J Med Chem, 2014):

Experiments:
[1] = molecular target: T1, Poly [ADP-ribose] polymerase tankyrase-1 (Homo sapiens, UniProt O95271); test: Inhibition of GST-tagged human recombinant TNKS1 incubated for 1 hr using NAD+, biotinylated NAD+ and activated DNA by luminescence based assay
T1 sequence (O95271 whole entry): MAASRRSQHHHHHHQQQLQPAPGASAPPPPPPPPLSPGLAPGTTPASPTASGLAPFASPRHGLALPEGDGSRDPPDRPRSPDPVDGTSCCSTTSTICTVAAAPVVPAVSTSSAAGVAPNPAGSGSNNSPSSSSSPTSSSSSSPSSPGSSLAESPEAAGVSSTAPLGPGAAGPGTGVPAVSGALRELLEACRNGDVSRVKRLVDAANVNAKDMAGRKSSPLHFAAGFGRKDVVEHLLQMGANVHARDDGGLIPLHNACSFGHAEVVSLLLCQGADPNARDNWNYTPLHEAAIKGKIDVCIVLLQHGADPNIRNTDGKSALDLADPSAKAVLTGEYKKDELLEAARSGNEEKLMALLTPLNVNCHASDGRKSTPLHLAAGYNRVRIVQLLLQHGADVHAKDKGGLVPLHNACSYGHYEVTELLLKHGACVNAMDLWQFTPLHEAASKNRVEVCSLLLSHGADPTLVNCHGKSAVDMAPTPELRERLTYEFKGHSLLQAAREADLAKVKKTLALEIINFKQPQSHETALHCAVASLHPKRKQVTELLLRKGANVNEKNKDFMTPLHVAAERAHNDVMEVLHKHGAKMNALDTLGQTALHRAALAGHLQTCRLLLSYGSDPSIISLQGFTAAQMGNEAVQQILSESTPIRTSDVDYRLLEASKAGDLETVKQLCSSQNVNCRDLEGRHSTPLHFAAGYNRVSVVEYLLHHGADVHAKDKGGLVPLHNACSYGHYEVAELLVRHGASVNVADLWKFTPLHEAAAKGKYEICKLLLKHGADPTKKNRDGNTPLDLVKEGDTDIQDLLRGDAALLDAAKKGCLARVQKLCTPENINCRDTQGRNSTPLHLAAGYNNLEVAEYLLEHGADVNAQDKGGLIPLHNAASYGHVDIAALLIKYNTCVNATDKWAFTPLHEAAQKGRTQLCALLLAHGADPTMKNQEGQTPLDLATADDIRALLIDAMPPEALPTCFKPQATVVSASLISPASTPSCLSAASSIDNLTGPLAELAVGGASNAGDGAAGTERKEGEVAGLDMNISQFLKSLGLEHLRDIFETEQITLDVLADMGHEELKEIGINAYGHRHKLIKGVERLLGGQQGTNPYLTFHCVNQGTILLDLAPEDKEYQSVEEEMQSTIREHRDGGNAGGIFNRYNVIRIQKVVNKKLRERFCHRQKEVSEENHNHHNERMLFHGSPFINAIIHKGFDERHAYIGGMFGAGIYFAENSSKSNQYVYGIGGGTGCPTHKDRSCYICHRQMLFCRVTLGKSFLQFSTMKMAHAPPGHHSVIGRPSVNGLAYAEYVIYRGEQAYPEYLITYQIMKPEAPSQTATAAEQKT

[2] = molecular target: T2, Protein mono-ADP-ribosyltransferase PARP3 (Homo sapiens) (UniProt Q9Y6F1); test: Inhibition of human recombinant PARP3 at 10 uM incubated for 1 hr using NAD+, biotinylated NAD+ and activated DNA by luminescence based assay
T2 sequence (whole entry): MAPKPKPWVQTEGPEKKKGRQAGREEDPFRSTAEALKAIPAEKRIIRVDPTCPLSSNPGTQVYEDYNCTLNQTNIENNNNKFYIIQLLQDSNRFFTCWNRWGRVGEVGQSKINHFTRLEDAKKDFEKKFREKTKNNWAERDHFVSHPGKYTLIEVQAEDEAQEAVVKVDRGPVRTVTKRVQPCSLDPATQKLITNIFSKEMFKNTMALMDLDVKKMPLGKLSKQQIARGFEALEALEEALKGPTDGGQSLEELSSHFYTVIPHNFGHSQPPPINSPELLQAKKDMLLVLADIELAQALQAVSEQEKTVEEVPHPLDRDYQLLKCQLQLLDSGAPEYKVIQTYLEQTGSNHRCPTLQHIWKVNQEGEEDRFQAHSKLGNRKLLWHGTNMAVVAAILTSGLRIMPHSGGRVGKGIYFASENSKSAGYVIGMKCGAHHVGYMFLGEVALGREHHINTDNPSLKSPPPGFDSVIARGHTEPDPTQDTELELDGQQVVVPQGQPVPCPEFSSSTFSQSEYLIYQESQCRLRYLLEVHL
In short: (§1)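 Recombinant PARP enzyme reactions were run in duplicate for 1 h at rt on histone-coated plates in Tris·HCl pH 8.0 buffer with NAD+, biotinylated NAD+ and activated DNA. Detection used streptavidin-HRP for 30 min at rt, then a chemiluminescent developer. % inhibition = 100 − % activity, scaled between the no-compound (100%) and no-enzyme (0%) signals.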

[3] = molecular target: Protein mono-ADP-ribosyltransferase PARP6 (Homo sapiens) (UniProt Q2NL67); test: Inhibition of human recombinant PARP6 at 10 uM incubated for 1 hr using NAD+, biotinylated NAD+ and activated DNA by luminescence based assay; in short: as §1
[4] = molecular target: T3, Protein mono-ADP-ribosyltransferase PARP12 (Homo sapiens) (UniProt Q9H0J9); test: Inhibition of human recombinant PARP12 at 10 uM incubated for 1 hr using NAD+, biotinylated NAD+ and activated DNA by luminescence based assay; in short: as §1
T3 sequence (whole entry): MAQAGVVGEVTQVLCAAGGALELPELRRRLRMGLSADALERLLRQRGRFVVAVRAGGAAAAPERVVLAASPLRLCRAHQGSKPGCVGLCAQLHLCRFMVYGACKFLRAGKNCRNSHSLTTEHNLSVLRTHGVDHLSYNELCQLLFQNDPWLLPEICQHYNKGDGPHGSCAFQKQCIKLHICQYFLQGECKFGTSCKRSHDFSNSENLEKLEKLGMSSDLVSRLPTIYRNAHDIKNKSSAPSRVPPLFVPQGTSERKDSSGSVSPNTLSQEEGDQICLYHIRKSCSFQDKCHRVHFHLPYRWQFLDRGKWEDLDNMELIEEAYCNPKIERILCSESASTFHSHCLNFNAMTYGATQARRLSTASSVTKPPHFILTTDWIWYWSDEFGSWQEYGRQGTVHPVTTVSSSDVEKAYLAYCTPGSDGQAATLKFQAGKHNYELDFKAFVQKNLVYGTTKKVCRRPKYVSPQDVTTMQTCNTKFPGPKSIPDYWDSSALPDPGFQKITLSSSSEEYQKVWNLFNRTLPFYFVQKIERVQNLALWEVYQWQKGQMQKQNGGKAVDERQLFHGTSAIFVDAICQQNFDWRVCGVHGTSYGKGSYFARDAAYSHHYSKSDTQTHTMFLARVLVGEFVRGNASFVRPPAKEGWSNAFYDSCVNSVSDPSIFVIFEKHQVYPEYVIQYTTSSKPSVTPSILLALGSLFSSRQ

Sequence of Protein mono-ADP-ribosyltransferase PARP6 (Homo sapiens) (Q2NL67 whole entry): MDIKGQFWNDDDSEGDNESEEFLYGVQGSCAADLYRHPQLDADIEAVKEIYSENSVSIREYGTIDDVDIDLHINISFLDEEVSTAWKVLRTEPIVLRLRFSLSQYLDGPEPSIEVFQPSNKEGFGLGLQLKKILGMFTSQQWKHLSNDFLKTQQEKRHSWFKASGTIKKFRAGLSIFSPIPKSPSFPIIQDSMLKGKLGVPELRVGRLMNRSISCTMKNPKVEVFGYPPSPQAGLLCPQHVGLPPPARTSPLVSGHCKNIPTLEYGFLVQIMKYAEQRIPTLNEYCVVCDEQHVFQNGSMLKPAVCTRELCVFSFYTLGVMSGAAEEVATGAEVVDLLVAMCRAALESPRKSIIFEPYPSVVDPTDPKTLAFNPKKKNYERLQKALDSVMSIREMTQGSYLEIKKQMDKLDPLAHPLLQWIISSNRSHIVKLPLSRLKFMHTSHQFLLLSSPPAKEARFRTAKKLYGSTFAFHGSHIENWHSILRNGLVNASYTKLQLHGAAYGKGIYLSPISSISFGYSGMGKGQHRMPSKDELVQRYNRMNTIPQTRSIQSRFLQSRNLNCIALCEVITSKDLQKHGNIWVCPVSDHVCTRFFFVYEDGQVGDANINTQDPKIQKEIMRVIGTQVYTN

Work on `CC(C)(C)c1ccc(-c2nc3c(sc4ccccc43)c(=O)[nH]2)cc1` yielded an IC50 [1] of 21.3 nM, an inhibition [2] of 1% and an inhibition [3] of 6%. The inhibition [4] was 14%.
